According to ChEMBL document CHEMBL3745678, “Novel β-Carboline/Hydroxamic Acid Hybrids Targeting Both Histone Deacetylase and DNA Display High Anticancer Activity via Regulation of the p53 Signaling Pathway” (J Med Chem, 2015):
The source made the active and inactive calls. The calls are words filed in the database; no cut-off is given here.

Experiments:
Mus musculus [1] = test: Acute toxicity in ICR mouse assessed as abnormality in drinking at 240 mg/kg, ip measured for 14 days; type: organism-based; conditions: in vivo, 336 h
In short: (§1)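 Female ICR mice, single intraperitoneal injection at 585.9, 468.8, […], 300 or 240 mg/kg, or vehicle control, n = 10 per group. Deaths counted at 1 h, 4 h, daily on days 1-4 and over days 5-14. Eating, drinking, body weight and activity observed for 14 days, with survival (%) taken on day 14. LD50 calculated from mortality.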

Mus musculus [2] = test: Acute toxicity in ICR mouse assessed as death at 240 mg/kg, ip measured for 14 days; type: organism-based; conditions: in vivo, 336 h; in short: as §1
HCT-116 [3] = test: Induction of apoptosis in human HCT116 cells after 48 hrs by annexin V-FITC/propidium iodide staining-based flow cytometric analysis; type: functional, cell-based
In short: (§2)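 HCT116 cells cultured overnight, then exposed in triplicate for 48 h to 0.1, 1.0 or 5.0 µM, SAHA 5.0 µM or vehicle. Stained with FITC-Annexin V/PI for 15 min at room temperature.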

Mus musculus [4] = test: Acute toxicity in ICR mouse assessed as death at 240 to 585.9 mg/kg, ip measured after 4 hrs; type: organism-based; conditions: in vivo; in short: as §1
[5] = Acute toxicity in ICR mouse assessed as survival rate at 240 mg/kg, ip measured on day 14; type: organism-based; conditions: in vivo; in short: as §1
[6] = target: Cellular tumor antigen p53 (Homo sapiens) (UniProt P04637); test: Activation of p53 in human HCT116 cells assessed as p53 phosphorylation at ser15 residue at 0.1 to 5 uM after 12 hrs by western blot analysis; type: cell-based; conditions: HCT-116
Cellular tumor antigen p53 (Homo sapiens), sequence (P04637 whole entry, looked up): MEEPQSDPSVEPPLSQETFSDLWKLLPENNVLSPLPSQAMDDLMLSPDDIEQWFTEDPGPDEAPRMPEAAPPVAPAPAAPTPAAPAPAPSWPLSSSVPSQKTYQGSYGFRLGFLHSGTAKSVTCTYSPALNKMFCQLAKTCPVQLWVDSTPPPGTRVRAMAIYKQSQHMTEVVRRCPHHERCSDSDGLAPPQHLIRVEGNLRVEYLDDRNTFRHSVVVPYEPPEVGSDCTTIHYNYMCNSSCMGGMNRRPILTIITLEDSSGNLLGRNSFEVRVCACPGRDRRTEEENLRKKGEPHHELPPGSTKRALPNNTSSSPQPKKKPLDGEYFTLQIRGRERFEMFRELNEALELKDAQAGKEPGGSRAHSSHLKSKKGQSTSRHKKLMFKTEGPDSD
In short: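 HCT116 cells exposed 12 h to compound or vehicle, then lysed on ice in PBS with 1% NP-40, 0.5% deoxycholate, 0.1% SDS and protease inhibitors. Up to 50 µg protein run on SDS-PAGE and immunoblotted for phospho-p53 (Ser15), p53 and p21. Bands quantified by densitometry against β-actin; mean ± SD of three experiments.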

Histone deacetylase 1 [7] = target: T1, Histone deacetylase 1 (Homo sapiens, UniProt Q13547); test: Potency index, ratio of IC50 for SAHA to IC50 for test compound for inhibition of human recombinant HDAC1 using Boc-Lys (Ac)-AMC as substrate after 60 mins by fluorometric analysis
T1 sequence (Q13547 whole entry): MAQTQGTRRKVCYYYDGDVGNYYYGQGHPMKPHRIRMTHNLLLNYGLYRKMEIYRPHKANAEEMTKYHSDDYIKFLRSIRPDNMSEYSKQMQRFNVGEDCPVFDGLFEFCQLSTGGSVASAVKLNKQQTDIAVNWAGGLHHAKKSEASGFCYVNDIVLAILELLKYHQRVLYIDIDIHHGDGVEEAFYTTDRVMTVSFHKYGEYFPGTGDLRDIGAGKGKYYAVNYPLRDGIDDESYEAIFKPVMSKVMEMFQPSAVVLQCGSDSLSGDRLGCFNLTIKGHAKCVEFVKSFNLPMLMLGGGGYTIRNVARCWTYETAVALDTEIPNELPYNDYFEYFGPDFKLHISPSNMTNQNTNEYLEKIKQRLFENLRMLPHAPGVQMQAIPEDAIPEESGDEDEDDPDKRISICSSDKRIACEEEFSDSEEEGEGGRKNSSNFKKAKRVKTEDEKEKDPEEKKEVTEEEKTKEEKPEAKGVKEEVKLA
In short: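 Recombinant human HDAC1 and HDAC8 incubated with compound dilutions plus Boc-Lys(Ac)-AMC at 37 °C for 60 min, then developer for 30 min. Fluorescence read at ex 355/em 460 nm; activity as % of control and IC50 calculated. Ratios formed from these IC50s; three independent experiments.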

[8] = target: T2, Histone deacetylase (Homo sapiens) (UniProt Q13547+O15379+Q9UBN7+Q92769+Q9UQL6+Q8WUI4+Q9BY41+Q96DB2+P56524+Q9UKV0+Q969S8); test: Inhibition of HDAC in human HCT116 cells assessed as increase in acetyl-histone H3 expression after 48 hrs by immunoblotting analysis; type: cell-based; conditions: HCT-116
In short: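 HCT116 cells treated 48 h with compound, SAHA or vehicle. Lysates probed by immunoblot for acetyl-histone H3 and acetyl-α-tubulin, with β-actin as loading control. Relative levels by densitometric scanning; means ± SD of three experiments.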

HCT-116 [9] = test: Antiproliferative activity against human HCT116 cells assessed as cell death at 5 uM after 48 hrs by MTT assay; type: functional, cell-based
In short: (§3)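 HCT116 and rat IEC-18 cells incubated 48 h over a 0–5 µM range. Viability measured by MTT and expressed as % of control. GI50 taken from the inhibition curves; three independent experiments.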

HCT-116 [10] = test: Induction of caspase-3 cleavage in human HCT116 cells at 1 to 5 uM after 48 hrs by western blot analysis; type: functional, cell-based
In short: (§4)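 HCT116 cells treated 48 h with or without compound. Western blots probed for Bax, Bcl-2, cleaved caspase-3 and PARP. Band intensities relative to β-actin by densitometry; means ± SD from three separate experiments.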

[11] = Cytotoxicity against rat IEC-18 cells assessed as survival at 5 uM after 48 hrs by MTT assay; type: cell-based; conditions: iec-18, 48 h; in short: as §3
HCT-116 [12] = test: Induction of PARP cleavage in human HCT116 cells at 1 to 5 uM after 48 hrs by western blot analysis; type: functional, cell-based; in short: as §4
Histone deacetylase 1 [13] = target: T1, Histone deacetylase 1; test: Inhibition of recombinant human HDAC1 using Boc-Lys (Ac)-AMC as substrate after 60 mins by fluorometric analysis
Mus musculus [14] = test: Toxicity in BALB/c mouse xenografted with human HCT116 cells assessed as body weight change at 90 mg/kg, po measured twice per week over 22 days; type: organism-based, HCT-116; conditions: in vivo, 528 h
[15] = Antiproliferative activity against human HCT116 cells assessed as cell viability after 48 hrs by MTT assay; type: functional, cell-based, HCT-116; conditions: Homo sapiens, HCT-116, 48 h
HCT-116 [16] = test: Selectivity index, ratio of GI50 for rat IEC-18 cells to GI50 for human HCT116 cells; type: functional; in short: as §3
LoVo = test: Antiproliferative activity against human LoVo cells assessed as cell viability after 48 hrs by MTT assay; type: functional, cell-based
[17] = Cytotoxicity against rat IEC-18 cells assessed as survival after 48 hrs by MTT assay; type: cell-based; in short: as §3
[18] = Acute toxicity in ip dosed ICR mouse measured for 14 days; type: organism-based; conditions: in vivo; in short: as §1
Mus musculus [19] = test: Acute toxicity in ICR mouse assessed as death at 240 to 375 mg/kg, ip measured after 4 hrs; type: organism-based; conditions: in vivo; in short: as §1
Mus musculus [20] = test: Acute toxicity in ICR mouse assessed as abnormal activity at 240 mg/kg, ip measured for 14 days; type: organism-based; conditions: in vivo, 336 h; in short: as §1
[21] = target: T2, Histone deacetylase (Homo sapiens); test: Potency index, ratio of SAHA IC50 to compound IC50 for HDAC in human HeLa cell nuclear extract; type: cell-based
In short: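 HDAC source was HeLa nuclear extract. Incubated with compound dilutions and Boc-Lys(Ac)-AMC substrate for 60 min at 37 °C, then lysine developer added for 30 min. Fluorescence read at ex 355/em 460 nm, activity expressed as % of control and IC50 fitted. Index = SAHA IC50 ÷ compound IC50.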

HDAC6 (Homo sapiens) = test: Selectivity index, ratio of IC50 for human recombinant HDAC8 to IC50 for human recombinant HDAC6
SW480 = test: Antiproliferative activity against human SW480 cells assessed as cell viability after 48 hrs by MTT assay; type: functional, cell-based; conditions: SW480, 48 h
Mus musculus [22] = test: Acute toxicity in ICR mouse assessed as death at 468.8 mg/kg, ip measured after 5 to 14 days; type: organism-based; conditions: in vivo; in short: as §1
HCT-116 [23] = test: Induction of apoptosis in human HCT116 cells at 0.1 uM after 48 hrs by annexin V-FITC/propidium iodide staining-based flow cytometric analysis; type: functional; in short: as §2
Mus musculus [24] = test: Acute toxicity in ICR mouse assessed as death at 240 mg/kg, ip measured after 4 days; type: organism-based; conditions: in vivo, 96 h; in short: as §1
[25] = Upregulation of Bax expression in human HCT116 cells after 48 hrs by western blot analysis; type: functional, cell-based; conditions: HCT-116; in short: as §4
Mus musculus [26] = test: Acute toxicity in ICR mouse assessed as body weight change at 240 mg/kg, ip measured for 14 days; type: organism-based; conditions: in vivo, 336 h; in short: as §1
[27] = Acute toxicity in ICR mouse assessed as survival rate at 300 mg/kg, ip measured on day 14; type: organism-based; conditions: in vivo; in short: as §1

## COc1ccc(-c2nc(NC(=O)NCCCC(=O)NO)cc3c2[nH]c2ccccc23)cc1
Mus musculus [1]
  Activity: Non-toxic
Mus musculus [2]
  Activity: Non-toxic
HCT-116 [3]
  Activity: Dose-dependent effect
Mus musculus [4]
  Activity: Non-toxic
[5]
  survival at 14 day: 100%
[6]
  Activity: Active
Histone deacetylase 1 [7]
  Ratio IC50: 7
[8]
  inhibition: Dose-dependent effect
HCT-116 [9]
  Activity: Active
HCT-116 [10]
  Activity: Active
[11]
  Activity: Non-toxic
HCT-116 [12]
  Activity: Active
Histone deacetylase 1 [13]
  IC50: 26 nM
Mus musculus [14]
  Activity: Non-toxic
[15]
  GI50: 1170 nM
  IC50: 830 nM
HCT-116 [16]
  RatioGI50: 5
LoVo
  IC50: 1630 nM
[17]
  GI50 at 48 h: 5460 nM
[18]
  LD50 at 336 h: 472 mg/kg
Mus musculus [19]
  Activity: Non-toxic
Mus musculus [20]
  Activity: Non-toxic
[21]
  Ratio IC50: 2
HDAC6 (Homo sapiens)
  Ratio IC50: 5
SW480
  IC50: 1160 nM
Mus musculus [22]
  Activity: Non-toxic
HCT-116 [23]
  Activity: 21.6%
Mus musculus [24]
  Activity: Non-toxic
[25]
  Activity: Dose-dependent effect
Mus musculus [26]
  Activity: Non-toxic
[27]
  survival at 14 day: 90%
